TNAP inh noacc – TNAP (human) inhibition, acceptor-free conditions. P05186. purified TNAP, CDP-star luminescence, 30 min. inhibition, % at 20 µM. 0.26% of 200,000 active. AID 1012;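 active = tissue-nonspecific alkaline phosphatase inhibition above about 50% at 20 µM in the single-dose screen, limit read from the data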;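 note: 0% = DMSO negative control and 100% = EDTA positive control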
Target sequence (P05186 whole entry, looked up): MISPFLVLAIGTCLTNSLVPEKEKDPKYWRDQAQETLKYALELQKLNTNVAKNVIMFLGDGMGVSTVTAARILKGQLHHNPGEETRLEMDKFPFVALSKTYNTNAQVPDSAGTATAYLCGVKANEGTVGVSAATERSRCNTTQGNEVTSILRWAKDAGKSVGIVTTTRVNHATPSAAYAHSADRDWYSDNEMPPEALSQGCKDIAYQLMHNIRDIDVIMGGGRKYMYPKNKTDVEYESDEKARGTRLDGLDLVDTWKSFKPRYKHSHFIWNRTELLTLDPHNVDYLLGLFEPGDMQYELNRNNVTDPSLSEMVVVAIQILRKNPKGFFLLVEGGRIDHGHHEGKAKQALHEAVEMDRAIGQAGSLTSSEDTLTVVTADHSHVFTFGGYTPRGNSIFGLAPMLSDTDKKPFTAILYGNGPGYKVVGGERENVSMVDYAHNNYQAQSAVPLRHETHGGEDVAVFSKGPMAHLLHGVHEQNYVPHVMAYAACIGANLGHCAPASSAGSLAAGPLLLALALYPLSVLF
TNAP act hi DEA – increases human TNAP activity under high phosphate acceptor concentration; P05186; purified TNAP, CDP-star luminescence, 1 M DEA, 30 min; active compounds read high; 0 = EDTA background, 1 = DMSO-only activity; activation factor at 20 µM; 200,000 tested, under 10 active;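 active = activation factor at least 2 at 20 µM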
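Control set: EDTA negative control, DMSO positive control / Assay system: human TNAP / Quantity: TNAP 1/800 final / Evaluation: TNAP activation factor scaled between EDTA and DMSO control wells / Measured by: luminescent substrate turnover signal / Compound dosing: one dose, 20 µM / Times: 30 min enzyme reaction at room temperature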
Efa HMGR inh – blocks class II HMG-CoA reductase of Enterococcus faecalis; AID 1066; purified E. faecalis HMGR, NADPH absorbance 340 nm kinetic; 0.41% of 190,000 active; inhibition, % at 10 µM;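 active = inhibition above a set limit, the median over all tested compounds plus 3 SD, cut at about 9.5% in these data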;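 note: enzyme runs in reverse so mevalonate oxidation gives rising NADPH absorbance; 0% = complete reaction with DMSO and 100% = background rate lacking mevalonate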
Insulin prom inh – TRM-6 insulin promoter activity inhibition; TRM-6 cells, insulin promoter-eGFP reporter, imaging; reporter expression induced with tamoxifen; inhibition, % at 2 µM; 0.9% of 130,000 active; AID 1273;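 active = inhibition above the mean plus 3 SD, with well images judged a real hit on visual review, cut at about 60% in these data, passing the limit was not always enough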
TNAP inh hi DEA – blocks human TNAP under high phosphate acceptor concentration; P05186; purified TNAP, CDP-star luminescence, 1 M DEA; inhibition, % at 20 µM; 0.03% of 200,000 active;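 active = over 50% inhibition of tissue-nonspecific alkaline phosphatase at 20 µM in the single-dose screen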;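 note: plate controls were DMSO wells for no effect and EDTA-quenched wells as full inhibition for full effect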
* hit, by the source's call; nt = no result shown. A selection: hits, their analogues and other compounds. The true share with any hit is near 1.2%.

SMILES	TNAP inh noacc	TNAP act hi DEA	Efa HMGR inh	Insulin prom inh	TNAP inh hi DEA
O=C(N/N=C/c1ccc[nH]1)c1ccccc1O	-13.0	1.1	10.3*	nt	-5.4
Cc1cc(C(F)(F)F)nc(SCc2ccc(C(=O)O)o2)n1	5.8	1	0.1	72.7*	-2.4
O=C(NCc1ccc(Cl)cc1)C(=O)NCC1OCCN1C(=O)c1cccs1 (stereo unspecified)	-8.7	1	-1.5	nt	-3.1
O=C(Nc1ccc(C(=O)O)cc1)/C(=C\c1ccc2c(c1)OCO2)NC(=O)c1ccccc1	-4.8	1	-6.3	80.0*	-3.6
CCC1CCCCN1C(=O)COC(=O)c1n[nH]c2ccccc12 (stereo unspecified)	56.4*	1	2.1	40.6	-1.7
O=C1C2CC=CCC2C(=O)N1c1ccc(NCCc2ccccc2)c([N+](=O)[O-])c1 (stereo unspecified)	0.2	0.9	2.2	-73.3	12.3
O=C(c1n[nH]c2ccccc12)N1CCN(c2ccc(F)cc2)CC1	-13.7	1.1	-1.2	nt	-5.6
COc1cc2c(cc1OC)-c1cc(OCc3ccccc3Cl)nc(=O)n1CC2	-6.1	1.1	-9.2	65.6*	-5.1
CSc1ccc(C2CC(=O)Nc3nc(SC)[nH]c(=O)c32)cc1 (stereo unspecified)	-16.9	1.1	22.1*	-8.3	-7.7
O=C(O)C(Sc1ccncn1)c1ccccc1 (stereo unspecified)	-15.5	1.1	5.5	nt	-5.6
Cc1ccccc1Nc1nc(N)nc(CN2CCN(Cc3ccc4c(c3)OCO4)CC2)n1	-7.9	1.1	16.6*	nt	-7.1
COc1cc2c(cc1OC)C1(CCCC1)CNC2c1cccc([N+](=O)[O-])c1 (stereo unspecified)	-3.3	1	1.9	nt	1.7
CCCNc1nc(N2CCCC2)nc(N2CCCC2)n1	-6.9	1	-2.6	83.3*	-4.7
c1ccc2c(c1)NC(c1ccncc1)n1c-2nc2ccccc21 (stereo unspecified)	-8.6	1.1	-7.5	77.8*	-5.8
COCCN(C(=O)C(C)C)c1nnc(-c2ccc(C)cc2)s1	1.7	1	1.8	5.6	0.2
CC(C)(C)c1nnc(NC(=O)c2cccnc2)s1	-6.2	1	-5.1	-5.0	-4.8
COc1cc2c(cc1OC)-c1cc(NC3CCCC3)nc(=O)n1CC2	4.9	1.1	-4.0	-28.6	-6.9
Cc1cccc(-n2ncc3c(Nc4c(C)n(C)n(-c5ccccc5)c4=O)ncnc32)c1	-4.2	1	-5.0	100.0*	-1.2
Cc1cccnc1NC1CCCCC1	-0.4	1	-1.6	78.6*	1.4
Cc1cccc2c1NC(=O)/C2=C\C(=O)c1cccs1	-7.9	1	1.4	66.7*	1.2
O=C(N/N=C/c1cc([N+](=O)[O-])c(N2CCOCC2)cc1N1CCOCC1)c1cccnc1	-1.7	0.9	-5.8	68.8*	5.5
Cc1ccc(S(=O)(=O)N/N=C/c2ccc(O)c(O)c2)cc1[N+](=O)[O-]	67.1*	1	-2.3	nt	1.8
CCCCSc1ncc(C(=O)OCC)c(N)n1	-5.2	1	-2.7	80.0*	-0.5
Cc1nc(-c2ccc(NS(C)(=O)=O)cc2)cs1	-12.9	1	-1.3	73.3*	-3.6
Cc1cc(OCC(O)CNC(C)(C)C)ccc1Cl (stereo unspecified)	-6.2	1	-10.0	-11.1	-3.6
SMILES	TNAP inh noacc	TNAP act hi DEA	Efa HMGR inh	Insulin prom inh	TNAP inh hi DEA
CCN(CC)C(=S)SCC(=O)c1ccc(F)cc1	52.4*	1	-0.1	16.1	1.6
Cc1noc(C)c1S(=O)(=O)N1CCC(C(=O)NCCN2CCC(C)CC2)CC1	-6.3	1	11.1*	-47.8	-1.8
CCN(C(=S)NCc1ccccc1)c1ccccc1	-13.7	1	7.0	nt	-0.1
CC(=O)c1cccc(N(C(=O)Cn2nnc3ccccc32)C(C(=O)NC2CCCCC2)c2cn(C)nc2C)c1 (stereo unspecified)	-4.7	1	-2.6	nt	-0.4
CC1=CC(C)(C)N2C(=O)C3(C(C#N)=C(N)Oc4cc(O)ccc43)c3c(C)c(C)cc1c32 (stereo unspecified)	4.8	1	-6.3	-41.9	-2.8
O=C(Nc1nnc(-c2ccco2)o1)C1CC1	-13.1	1	3.8	-16.7	-4.9
Fc1ccccc1CSc1nc2ccccc2[nH]1	-24.5	1.1	-1.1	74.3*	-5.5
c1cnc(NC2CCCCCC2)nc1	3.2	1.1	1.2	40.5	-5.8
COCCNC(=O)c1n[nH]c2ccccc12	6.5	1	-11.9	54.5	-2.8
Cn1cc(CN2CCC(C(=O)N3CCCCC3)CC2)c(-c2ccccc2F)n1	-3.5	1.1	-2.5	nt	-7.8
O=C(Nn1c(-c2ccncc2)nc2ccccc2c1=O)c1ccc(Br)cc1	-8.8	1	-5.1	-14.3	-0.8
O=C1C2CC=CCC2C(=O)N1c1n[nH]c(-c2ccccc2)n1 (stereo unspecified)	97.4*	1	-8.2	34.5	2.3
COC(=O)c1ccc(NC(=O)Nc2ccccc2F)cc1	-5.1	1	16.9*	nt	-3.4
CCOC(=O)c1ccc(N(C(=O)c2cnccn2)C(C(=O)NC2CCCCC2)c2cn(C)nc2C)cc1 (stereo unspecified)	0.5	1.1	15.2*	17.4	-6.8
Cc1cc(-c2nnc(SCC(=O)c3ccc(F)cc3)o2)no1	-20.8	1	-9.5	17.2	-0.9
FC(F)(F)c1cnc2c(-c3ccccc3)n[nH]c2c1	81.3*	1	-6.2	53.9	3.8
CC1CCc2c(sc(NS(=O)(=O)c3ccccc3)c2C(=O)OC(C)C)C1 (stereo unspecified)	-11.5	1	-12.7	-138.9	-3.2
COc1ccc(/C=C/C(=O)c2ccc(NC3=NCCCS3)cc2)cc1OC	2.6	1	10.4*	-88.9	0.9
Cc1cc(NN)nc(NS(=O)(=O)c2ccccc2)n1	50.5*	1.1	1.6	nt	-6.1
O=[N+]([O-])c1cccc(/C=N/Nc2nc(N3CCCCC3)nc(N3CCCCC3)n2)c1	-2.7	1	-0.1	71.4*	-1.7
CC(C(=O)OCc1nnc(-c2ccccc2)o1)N1C(=O)C2CCCCC2C1=O (stereo unspecified)	-8.8	1	-5.5	-14.3	-1.7
CC1CCCN(C(=O)C2CCN(CC(C)c3ccccc3)CC2)C1 (stereo unspecified)	-7.7	1	14.7*	57.9	-4.2
CSc1ccc(CN2CCN(Cc3ccccc3)C(CCO)C2)cc1 (stereo unspecified)	-10.5	1.1	10.9*	nt	-9.4
NC(=O)CN(c1ccc([N+](=O)[O-])cc1)S(=O)(=O)c1ccccc1	-6.2	1	0.9	63.0	-2.0
CCOc1ccc(OCCN2CCCCC2)cc1	-11.1	1	-1.6	61.5*	3.4
O=C(CCC(=O)c1cccs1)NCc1ccc(Cl)cc1	-1.9	1	-7.3	70.0*	4.6
Cc1cc(C)nc(N2CCCC(C(=O)NCC(c3ccccc3)c3ccccc3)C2)n1 (stereo unspecified)	-4.0	1	-0.5	-17.2	3.6

Assay outcomes deposited in PubChem BioAssay by several laboratories.
